# Measurements: ChEMBL document CHEMBL3286302, “Design, synthesis and biological evaluation of small molecular polyphenols as entry inhibitors against H(5)N(1)” (Bioorg Med Chem Lett, 2014)
# Active and inactive are the calls of the source. The rule behind the calls is not given here.
# What was measured:
# [1] = Cytotoxicity against MDCK cells after 72 hrs by MTT assay; type: cell-based, Canis lupus familiaris; conditions: dog
# Outline: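 Uninfected MDCK cells were assayed by MTT. CC50 is the concentration causing 50% cell death. Values are the average of three separate experiments.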
# [2] = Selectivity index, ratio of CC50 for MDCK cells to IC50 for Influenza A virus (A/Vietnam/1194/2004(H5N1)); type: functional
# [3] = Antiviral activity against Influenza A virus (A/Vietnam/1194/2004(H5N1)) infected in MDCK cells assessed as inhibition of viral replication after 2 to 3 days by crystal violet staining-based plaque reduction assay; type: functional, cell-based
# Influenza A virus = assay: Inhibition of Influenza A virus H5N1 hemagglutinin adsorption to chicken RBC at 100 ug/ml by two-fold dilution method
# Outline: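 Hemagglutination inhibition assay using H5 standard antigen and antiserum. Compounds were tested in serial 2-fold dilutions from 100 to 0.098 µg/ml.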
# [4] = target: Neuraminidase (Influenza A virus) (UniProt B4URF0); assay: Inhibition of Influenza A virus H5N1 neuraminidase up to 20 ug/ml by fluorescence spectrophotometric analysis
# cells [5] = type: functional, Influenza A virus (A/Vietnam/1194/2004(H5N1)); conditions: Influenza A virus, MDCK, 2 h
# cells [6] = type: functional, Influenza A virus (A/Vietnam/1194/2004(H5N1)); conditions: Influenza A virus, MDCK, 2 h; remark: listed apart in the source
# Sequence of Neuraminidase (Influenza A virus) (B4URF0 as listed by the source): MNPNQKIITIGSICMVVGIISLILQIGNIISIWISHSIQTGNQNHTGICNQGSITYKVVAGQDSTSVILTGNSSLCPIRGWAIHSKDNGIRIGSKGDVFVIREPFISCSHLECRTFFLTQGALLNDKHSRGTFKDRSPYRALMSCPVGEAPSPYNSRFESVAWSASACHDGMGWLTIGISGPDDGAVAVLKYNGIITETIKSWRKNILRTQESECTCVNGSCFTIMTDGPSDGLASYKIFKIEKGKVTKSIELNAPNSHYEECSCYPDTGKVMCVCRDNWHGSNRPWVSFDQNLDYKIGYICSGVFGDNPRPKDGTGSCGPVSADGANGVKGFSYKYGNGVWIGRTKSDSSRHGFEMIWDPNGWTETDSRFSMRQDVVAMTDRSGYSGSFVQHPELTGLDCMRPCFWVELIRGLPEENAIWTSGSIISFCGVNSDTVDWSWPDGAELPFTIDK
compound,measurement,setting,value
COC(=O)CCc1ccc(OC)c(OC)c1,CC50 at 72 h,[1],> 149 µM
CCOC(=O)c1ccc(O)c(O)c1,Ratio CC50/IC50,[2],>10.55
same,CC50 at 72 h,[1],> 170 µM
same,IC50,[3],16.1 µM
COC(=O)Cc1ccc(OC)c(OC)c1,CC50 at 72 h,[1],> 159 µM
OCc1ccc(O)c(O)c1,inhibition,Influenza A virus,inactive
same,Ratio CC50/IC50,[2],>80.15
same,inhibition,[4],inactive
same,CC50 at 72 h,[1],> 143 µM
same,inhibition at 30 µM,cells [5],100%
same,IC50,[3],1.78 µM
same,inhibition at 30 µM,cells [6],20%
NC12CC3CC(CC(C3)C1)C2 [AMANTADINE],Ratio CC50/IC50,[2],20.27
same,CC50 at 72 h,[1],219 µM
same,IC50,[3],10.8 µM
COC(=O)CCc1ccc(O)c(O)c1,Ratio CC50/IC50,[2],>10.01
same,CC50 at 72 h,[1],> 238 µM
same,IC50,[3],23.8 µM
COC(=O)c1ccc(OC)c(OC)c1 [VERATRIC ACID METHYL ESTER],CC50 at 72 h,[1],> 170 µM
CCOC(=O)CCc1ccc(O)c(O)c1,Ratio CC50/IC50,[2],>10.08
same,CC50 at 72 h,[1],> 216 µM
same,IC50,[3],21.5 µM
CC(C)OC(=O)c1ccc(O)c(O)c1,inhibition,Influenza A virus,inactive
same,Ratio CC50/IC50,[2],>10.65
same,inhibition,[4],inactive
same,CC50 at 72 h,[1],> 159 µM
same,inhibition at 30 µM,cells [5],> 50%
same,IC50,[3],14.9 µM
same,inhibition at 30 µM,cells [6],20%
COC(=O)Cc1ccc(O)c(O)c1,Ratio CC50/IC50,[2],>8.7
same,CC50 at 72 h,[1],> 170 µM
same,IC50,[3],19.5 µM
CC(C)OC(=O)CCc1ccc(O)c(O)c1,Ratio CC50/IC50,[2],>10.16
same,CC50 at 72 h,[1],> 198 µM
same,IC50,[3],19.5 µM
CCOC(=O)Cc1ccc(O)c(O)c1,Ratio CC50/IC50,[2],>9.41
same,CC50 at 72 h,[1],> 159 µM
same,IC50,[3],16.9 µM
COC(=O)c1ccc(O)c(O)c1 [METHYL PROTOCATECHUATE],Ratio CC50/IC50,[2],>10.02
same,CC50 at 72 h,[1],> 183 µM
same,IC50,[3],18.3 µM
CC(=O)N[C@H]1[C@H]([C@H](O)[C@H](O)CO)OC(C(=O)O)=C[C@@H]1NC(=N)N [ZANAMIVIR],Ratio CC50/IC50,[2],>113.64
same,CC50 at 72 h,[1],> 100 µM
same,IC50,[3],0.88 µM
COC(=O)[C@H](CC(C)C)NC(=O)c1ccc(O)c(O)c1,inhibition,Influenza A virus,inactive
same,Ratio CC50/IC50,[2],>5.33
same,inhibition,[4],inactive
same,CC50 at 72 h,[1],> 119 µM
same,inhibition at 30 µM,cells [5],> 50%
same,IC50,[3],22.2 µM
same,inhibition at 30 µM,cells [6],20%
COC(=O)[C@H](Cc1ccccc1)NC(=O)c1ccc(O)c(O)c1,CC50 at 72 h,[1],> 106 µM
COC(=O)[C@H](Cc1ccccc1)NC(=O)Cc1ccc(O)c(O)c1,CC50 at 72 h,[1],> 170 µM
COC(=O)[C@H](CC(C)C)NC(=O)Cc1ccc(O)c(O)c1,Ratio CC50/IC50,[2],>4.38
same,CC50 at 72 h,[1],> 183 µM
same,IC50,[3],41.8 µM
CC(C)OC(=O)Cc1ccc(O)c(O)c1,Ratio CC50/IC50,[2],>9.77
same,CC50 at 72 h,[1],> 149 µM
same,IC50,[3],15.2 µM
